Calls of active or inactive are those of the source. The calls are words filed in the database; no cut-off is given here.
How the values were obtained:
[1] = tested on: Trypanosoma cruzi; assay: Antitrypanosomal activity against Trypanosoma cruzi Tulahuen 2 epimastigotes assessed as inhibition of parasite growth after 5 days; format: functional; conditions: for IC50: Trypanosoma cruzi, Tulahuen 2, 120 h, read-out: ID50 (the source's name)
In short: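 Stationary-phase (10-day) Tulahuen 2 epimastigotes inoculated at 1×10^6 cells/mL in BHI-Tryptose + 5% FBS, 28 °C, drug added from DMSO stock (final DMSO ≤0.4%; control 0.4% DMSO). Growth followed as A600; inhibition from day-5 vs day-0 absorbance relative to control. ID50 = concentration reducing absorbance ratio to 50%; three independent experiments.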

[2] = Cytotoxicity against mouse J774 cells; format: cell-based; conditions: read-out: ID50 (the source's name)
[3] = Selective index, ratio of ID50 for mouse J774 cells to ID50 for Trypanosoma cruzi Tulahuen 2
[4] = tested on: J774; assay: Cytotoxicity against mouse J774 cells at 100 uM relative to 5-((hydroxyimino)methyl)-2,2-dimethyl-2H-benzo[d]imidazole 1,3-dioxide; format: cell-based; conditions: j774, 100 µM
[5] = tested on: Trypanosoma cruzi; assay: Antitrypanosomal activity against Trypanosoma cruzi Y epimastigotes after 5 days by MTT assay; format: functional; conditions: 120 h, read-out: ID50
In short: (§1)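 Epimastigotes (T. cruzi strains, BHI-Tryptose + 5% FBS, 28 °C) or L. braziliensis LTB300 promastigotes (axenic RPMI + 5% FBS, 28 °C) from exponential culture in 24-well plates; compounds from DMSO stock added for 5 days. Washed in PBS, 0.4 mg/mL MTT at 37 °C for 3 h, formazan dissolved in DMSO, OD595 read. Triplicate per concentration, six growth controls; 1.0–50.0 μM dose-response, ID50 = concentration reducing absorbance ratio to 50%; three independent experiments.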

[6] = tested on: Leishmania braziliensis; assay: Antiparasitic activity against Leishmania braziliensis MHOM/BR/00/LTB300 after 5 days by MTT assay; format: functional; conditions: MHOM/BR/00/LTB300, 120 h, read-out: ID50; in short: as §1
[7] = Selective index, ratio of ID50 for mouse J774 cells to ID50 for Leishmania braziliensis LTB300
[8] = tested on: Trypanosoma cruzi; assay: Antitrypanosomal activity against Trypanosoma cruzi Colombiana assessed as parasitic cytotoxicity at 25 uM after 5 days by MTT assay; format: functional
In short: (§2)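 Single 25 μM dose for 5 days on exponential-phase epimastigotes in BHI-Tryptose + 5% FBS, 24-well plates; MTT 0.4 mg/mL, 3 h at 37 °C after PBS wash, formazan in DMSO, OD595. PCyt = [[…] (ODd − ODdm)/(ODc − ODcm)] × 100 with medium-only blanks, compound-in-medium blanks and growth controls; three independent experiments.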

[9] = tested on: Trypanosoma cruzi; assay: Antitrypanosomal activity against Trypanosoma cruzi CL Brener epimastigotes assessed as parasitic cytotoxicity at 25 uM after 5 days by MTT assay; format: functional; in short: as §2
[10] = tested on: Trypanosoma cruzi; assay: Antitrypanosomal activity against Trypanosoma cruzi CL Brener epimastigotes after 5 days by MTT assay; format: functional; conditions: 120 h, read-out: ID50; in short: as §1
[11] = tested on: Trypanosoma cruzi; assay: Inhibition of Mitochondrial dehydrogenase in Trypanosoma cruzi Y epimastigotes at 20 uM after 30 to 240 mins by MTT dye reduction assay in relative to control
In short: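 Y-strain epimastigotes, 10^6 per well in 500 µL, 20 μM compound, 28 °C for 30–240 min with time-matched untreated controls. MTT (50 µL of 5 mg/mL) added for 4 h more, stopped with acidic isopropanol, A570 read; activity expressed as % of untreated parasites.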

[12] = tested on: Trypanosoma cruzi; assay: Decrease of glucose uptake in Trypanosoma cruzi Y epimastigotes after 4 hrs relative to control; format: functional, organism-based
In short: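 Y-strain epimastigotes (80×10^6/mL) washed and resuspended in PBS with 1 mM glucose, exposed 4 h to 20 μM compound from DMSO. Parasite-free supernatant refluxed 1 h with Benedict's reagent; remaining glucose quantified at 700 nm against a calibration curve.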

[13] = tested on: Trypanosoma cruzi; assay: Antitrypanosomal activity against Trypanosoma cruzi Colombiana after 5 days by MTT assay; conditions: 120 h, read-out: ID50
[14] = tested on: Leishmania braziliensis; assay: Inhibition of Mitochondrial dehydrogenase in Leishmania braziliensis MHOM/BR/00/LTB300 at 20 uM after 30 to 240 mins by MTT dye reduction assay in relative to control
[15] = tested on: Trypanosoma cruzi; assay: Reduction of end products excretion levels in Trypanosoma cruzi Y epimastigotes after 2 days by [1H]NMR method; format: functional, organism-based
In short: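 Y-strain epimastigotes treated 2 days with 5 μM compound; culture centrifuged 1500 g, 10 min, 4 °C, parasite-free supernatant stored at −20 °C. Supernatant plus DMF internal standard and D2O run by 1H NMR with water suppression; metabolite peaks confirmed by spiking and standards, compared to untreated and parasite-free medium.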

[16] = tested on: Trypanosoma cruzi; assay: Antitrypanosomal activity against Trypanosoma cruzi CL Brener trypomastigotes infected in Vero cells assessed as parasite lysis at 10 uM after 26 hrs relative to untreated control; format: functional
In short: (§3)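 Cell-culture trypomastigotes released from infected Vero cells (37 °C, 5% CO2, 5–7 days), collected by centrifugation and allowed 4 h at 37 °C to swim off. Supernatant parasites exposed to 10.0–50.0 μM for 2–26 h; lysis counted in a Neubauer chamber relative to untreated parasites; three independent experiments.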

[17] = tested on: Trypanosoma cruzi; assay: Antitrypanosomal activity against Trypanosoma cruzi CL Brener trypomastigotes infected in Vero cells assessed as parasite lysis at 10 uM after 2 hrs relative to untreated control; format: functional; in short: as §3
[18] = tested on: Trypanosoma cruzi; assay: Antitrypanosomal activity against Trypanosoma cruzi CL Brener trypomastigotes infected in Vero cells assessed as parasite lysis at 10 uM after 3 hrs relative to untreated control; format: functional; in short: as §3
[19] = tested on: Trypanosoma cruzi; assay: Antitrypanosomal activity against Trypanosoma cruzi CL Brener trypomastigotes infected in Vero cells assessed as parasite lysis at 10 uM after 22 hrs relative to untreated control; format: functional; in short: as §3
[20] = tested on: Trypanosoma cruzi; assay: Trypanocidal activity against Trypanosoma cruzi CL Brener amastigotes infected in Vero cells assessed as parasite infection at 2.5 uM after 72 hrs
[21] = tested on: Trypanosoma cruzi; assay: Antitrypanosomal activity against Trypanosoma cruzi CL Brener trypomastigotes infected in Vero cells assessed as parasite lysis at 25 uM after 19 hrs relative to untreated control; format: functional; in short: as §3
[22] = tested on: Trypanosoma cruzi; assay: Antitrypanosomal activity against Trypanosoma cruzi CL Brener trypomastigotes infected in Vero cells assessed as parasite lysis at 50 uM after 19 hrs relative to untreated control; format: functional; in short: as §3
[23] = tested on: Trypanosoma cruzi; assay: Trypanocidal activity against Trypanosoma cruzi CL Brener amastigotes infected in Vero cells assessed as parasite infection at 5 uM after 72 hrs; format: functional
In short: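 Vero cells (4×10^7/L) on coverslips in modified Eagle's medium + 3% FBS, 37 °C; after 24 h infected with trypomastigotes (5×10^9/L) ± compound. Non-internalized parasites removed at 24 h, fresh medium ± compound, 72 h further incubation; May-Grünwald-Giemsa stain, 500 cells scored for % infected and amastigotes per cell; endocytic index = product of the two.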

Structure (SMILES) | IC50 [1] | CC50 [2] | Ratio [3] | Activity [4] | IC50 [5] | IC50 [6] | Ratio [7] | Activity [8] | Activity [9] | further results
[O-][N+]1=c2ccc(/C=N/O)cc2=[N+]([O-])C12CCCC2 | 19.8 µM | 130 µM | 6.6 | 0.82% | 5.7 µM | 26.7 µM | 4.9 | 29% | 65.6% | –
CC1CS(=O)(=O)CCN1/N=C/c1ccc([N+](=O)[O-])o1 (stereo not given) [NIFURTIMOX] | 7.7 µM | 346 µM | 44.9 | – | 9.7 µM | – | – | 87% | 90% | IC50 [10]: 4.9 µM; Activity [11]: inactive; Activity [12]: inactive; IC50 [13]: 3.4 µM
COc1ccc(CC2(C)[N+]([O-])=c3ccccc3=[N+]2[O-])cc1 | – | > 400 µM | 8 | 0.32% | – | 35 µM | >11.4 | 30.8% | – | ID50 [1]: > 50 µM
CC1(C)[N+]([O-])=c2ccc(/C=N/O)cc2=[N+]1[O-] | – | 77 µM | 6.2 | – | 16.4 µM | > 50 µM | <1.5 | 21.7% | 46.6% | IC50 [10]: > 40 µM
CC1(Cc2ccccc2)[N+]([O-])=c2ccccc2=[N+]1[O-] | > 50 µM | 302 µM | <6 | 0.46% | – | 20.7 µM | 14.6 | 18.6% | 47% | –
Cc1ccc2c(c1)=[N+]([O-])C(C)(C)[N+]=2[O-] | 5.1 µM | – | – | – | 3.3 µM | 30.4 µM | – | 35.1% | 61.4% | Activity [14]: inactive; Activity [15]: Active; Activity [11]: inactive; Activity [12]: inactive
[O-][N+]1=c2ccc(Br)cc2=[N+]([O-])C12CCCC2 | 16.3 µM | 100 µM | 6.1 | 0.82% | 3.5 µM | 26.7 µM | 3.7 | 83.8% | 91.5% | Activity [16]: 16%; Activity [14]: Active; Activity [15]: Active; Activity [17]: 0%; Activity [11]: inactive; Activity [18]: 35%; Activity [19]: 16%; Activity [12]: Active
COc1ccc2c(c1)=[N+]([O-])C1(CCCC1)[N+]=2[O-] | 25 µM | 100 µM | 4 | 0.89% | 4.9 µM | > 50 µM | <2 | 17.3% | 62.6% | –
O=C(Cn1ccnc1[N+](=O)[O-])NCc1ccccc1 [BENZNIDAZOLE] | 7.4 µM | – | – | – | – | – | – | – | – | Activity [11]: Active
CC1(Cc2ccc(Cl)cc2)[N+]([O-])=c2ccccc2=[N+]1[O-] | 40 µM | 55 µM | 1.4 | 1.42% | – | – | – | – | – | –
CC1(C)[N+]([O-])=c2ccc(Cl)cc2=[N+]1[O-] | 10.1 µM | 38 µM | 3.8 | 1.74% | – | – | – | – | – | –
CCCCCCCCCCCCCCCCOP(=O)([O-])OCC[N+](C)(C)C [MILTEFOSINE] | – | 136 µM | – | – | – | 9 µM | 15.1 | – | – | Activity [14]: Active
Cc1ccc2c(c1)=[N+]([O-])C1(CCCC1)[N+]=2[O-] | 7.9 µM | 63 µM | 8 | 1.22% | 15.8 µM | 8.9 µM | 7.1 | 59.3% | 56.5% | Activity [20]: 34.8%; Activity [16]: 24%; Activity [21]: 24%; Activity [14]: Active; Activity [15]: Active; Activity [17]: 1%; Activity [22]: 52%; Activity [11]: inactive; Activity [18]: 39%; Activity [19]: 25%; Activity [12]: Active; Activity [23]: 14.7%
CC1(C)[N+]([O-])=c2ccc(/C=C/c3ccc4c(c3)OCO4)cc2=[N+]1[O-] | 3.1 µM | 58 µM | 18.7 | 1.37% | – | – | – | – | – | –
Cc1c(Sc2ccccc2)[n+]([O-])c2cc(Cl)c(Cl)cc2[n+]1[O-] | – | – | – | – | – | – | – | – | – | Activity [11]: Active
[O-][N+]1=c2cc(Cl)c(Cl)cc2=[N+]([O-])C12CCCC2 | 12 µM | 39 µM | 3.3 | 1.65% | 5.3 µM | 5.4 µM | 7.2 | 60.9% | 67.1% | –
CC1(Cc2ccc([N+](=O)[O-])cc2)[N+]([O-])=c2ccccc2=[N+]1[O-] | 8.4 µM | 122 µM | 14.5 | 0.47% | – | – | – | – | – | –
[O-][N+]1=c2ccccc2=[N+]([O-])C12CCCC2 | 9.5 µM | > 400 µM | >42.1 | 0.75% | 6.4 µM | 3.6 µM | >111.1 | 94.8% | 83.7% | –
CC1(C)[N+]([O-])=c2ccc(/C=C/c3ccc(Cl)cc3)cc2=[N+]1[O-] | 8.1 µM | 52 µM | 6.4 | 1.48% | – | – | – | – | – | –
CC1(C)[N+]([O-])=c2cc(Cl)c(Cl)cc2=[N+]1[O-] | 14.5 µM | 100 µM | 6.9 | 0.87% | 9.9 µM | 10.1 µM | 9.9 | 94.4% | 88.3% | –
CCCCCC1(C)[N+]([O-])=c2ccccc2=[N+]1[O-] | 5.4 µM | 233 µM | 43.1 | 0.01% | – | > 50 µM | <4.7 | 77.1% | 88.2% | –

From ChEMBL document CHEMBL1155286, “Second generation of 2H-benzimidazole 1,3-dioxide derivatives as anti-trypanosomatid agents: synthesis, biological evaluation, and mode of action studies” (Eur J Med Chem, 2009)
